This note sets out measurements from ChEMBL document CHEMBL4433211, “Discovery of the First-in-Class GSK-3β/HDAC Dual Inhibitor as Disease-Modifying Agent To Combat Alzheimer's Disease” (ACS Med Chem Lett, 2019).

What is called IC50 is the midpoint of a concentration-inhibition curve.

Data set [1] deals with SH-SY5Y. Nature of the data set: Induction of neurogenesis in human SH-SY5Y cells assessed as upregulation of GAP43 mRNA at 10 uM incubated for 24 hrs by RT-PCR analysis. The data set is classed as functional, cell-based. Summed up:
(§1)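 SH-SY5Y cells treated 24 h (10 μM, or 1 μM for one parent compound; retinoic acid positive control); GAP43, N-myc and MAP-2 mRNA measured by RT-PCR, expressed as fold of control.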

The nature of data set [2]: Toxicity in zebra fish embryo at 25 uM dosed at 5 hpf and measured after 44 to 48 hpf by microscopic based assay. The data set is classed as organism-based, Danio rerio. To be noted: zebrafish, in vivo.
Data set [3] has as its system SH-SY5Y. In words: Induction of neurogenesis in human SH-SY5Y cells assessed as upregulation of N-myc mRNA at 10 uM incubated for 24 hrs by RT-PCR analysis. The data set is classed as functional, cell-based. In short, it runs like this:
as §1

The target of data set [4] is T1, Protein deacetylase HDAC6 (Homo sapiens, UniProt Q9UBN7).
T1 sequence (Q9UBN7 whole entry): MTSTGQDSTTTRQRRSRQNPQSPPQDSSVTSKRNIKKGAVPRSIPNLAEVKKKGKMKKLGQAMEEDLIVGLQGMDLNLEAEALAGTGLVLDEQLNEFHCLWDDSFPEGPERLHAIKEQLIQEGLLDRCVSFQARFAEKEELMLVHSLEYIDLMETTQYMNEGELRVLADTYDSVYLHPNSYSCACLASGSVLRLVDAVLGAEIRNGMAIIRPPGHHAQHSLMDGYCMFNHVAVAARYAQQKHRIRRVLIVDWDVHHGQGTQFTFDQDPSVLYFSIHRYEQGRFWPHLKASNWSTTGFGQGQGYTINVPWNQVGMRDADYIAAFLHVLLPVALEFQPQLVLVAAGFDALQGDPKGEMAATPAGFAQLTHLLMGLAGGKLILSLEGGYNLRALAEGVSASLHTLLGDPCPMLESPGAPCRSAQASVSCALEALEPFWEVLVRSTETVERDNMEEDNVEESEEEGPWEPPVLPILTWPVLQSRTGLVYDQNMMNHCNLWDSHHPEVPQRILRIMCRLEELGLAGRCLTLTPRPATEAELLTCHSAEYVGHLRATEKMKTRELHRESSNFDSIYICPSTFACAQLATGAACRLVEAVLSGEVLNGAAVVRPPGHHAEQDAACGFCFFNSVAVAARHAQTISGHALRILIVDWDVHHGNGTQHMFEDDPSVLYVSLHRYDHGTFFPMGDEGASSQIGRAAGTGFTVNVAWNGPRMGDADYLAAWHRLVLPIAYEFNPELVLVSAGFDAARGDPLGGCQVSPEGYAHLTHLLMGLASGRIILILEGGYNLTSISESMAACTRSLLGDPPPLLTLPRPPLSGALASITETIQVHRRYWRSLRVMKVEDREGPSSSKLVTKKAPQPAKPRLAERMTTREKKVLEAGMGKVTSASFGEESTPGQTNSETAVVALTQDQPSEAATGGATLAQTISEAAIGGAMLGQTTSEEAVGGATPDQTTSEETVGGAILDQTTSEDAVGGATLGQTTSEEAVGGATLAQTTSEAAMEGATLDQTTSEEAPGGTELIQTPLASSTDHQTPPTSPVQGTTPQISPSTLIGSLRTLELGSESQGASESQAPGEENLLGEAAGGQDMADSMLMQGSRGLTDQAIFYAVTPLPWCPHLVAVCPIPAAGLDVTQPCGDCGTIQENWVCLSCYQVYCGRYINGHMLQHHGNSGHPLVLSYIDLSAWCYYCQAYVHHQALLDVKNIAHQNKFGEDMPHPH
Nature of the data set: Inhibition of human recombinant his tagged HDAC6 expressed in baculovirus infected […] insect cells using batcp as substrate incubated for 1 hr by fluorescence based assay.

Data set [5] relates to SH-SY5Y. Nature of the data set: Neuroprotective activity against H2O2-induced cell death in human SH-SY5Y cells at 0.1 uM incubated for 24 hrs by MTS assay. The class given is functional, cell-based. Summed up:
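SH-SY5Y cells challenged 24 h with H2O2 (25 and 50 μM) in presence of compounds (0.1–10 μM), alone or as a two-compound combination; viability by MTS assay as % of control.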

In data set [6] the test system is Microglia. Nature of the data set: Immunomodulatory activity in LPS treated Wistar rat primary microglial cells assessed as decrease in NOS2 expression level at 5 to 50 uM incubated for 24 hrs by western blot analysis. The class given is functional, cell-based. In short, it runs like this: (§2)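 Primary microglial cells treated 24 h with LPS in presence or absence of test compound; NOS2, MRC1 and TREM2 protein assessed by Western blot, normalized to GAPDH.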

For data set [7], the target named is Histone deacetylase (Homo sapiens) (UniProt Q13547+O15379+Q9UBN7+Q92769+Q9UQL6+Q8WUI4+Q9BY41+Q96DB2+P56524+Q9UKV0+Q969S8). In words: Inhibition of HDAC in human SH-SY5Y cells assessed as increase in acetylation of histone 3 at lysines 9/14 at 0.1 to 5 uM incubated for 30 hrs by Western blot analysis. The class given is cell-based. Summed up: (§3)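 Human neuroblastoma SH-SY5Y cells treated 30 h at 0.1, 1.0 and 5.0 μM; cell lysates probed by Western blot for acetylated α-tubulin (HDAC6 cellular marker) and histone H3 acetylated at lysines 9/14 (H3K9K14ac).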
A general note: Immunoblotting shows a protein as a band on a membrane.

The test system of data set [8] is Microglia. In words: Immunomodulatory activity in LPS treated Wistar rat primary microglial cells assessed as decrease in MRC1 expression level at 5 to 50 uM incubated for 24 hrs by western blot analysis. The class given is functional, cell-based. In short, it runs like this:
as §2

A short description of data set [9]: Toxicity in zebra fish embryo assessed as stunted tail at 50 to 75 uM uM dosed at 5 hpf and measured after 44 to 48 hpf by microscopic based assay. The class given is organism-based, Danio rerio. To be noted: zebrafish, in vivo.
Data set [10] has as its system SH-SY5Y. Nature of the data set: Induction of neurogenesis in human SH-SY5Y cells assessed as stimulation of neurite outgrowth at 10 uM incubated for 72 hrs by phase contrast microscopic analysis. The class given is functional, cell-based. In short, it runs like this:
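SH-SY5Y cells treated 72 h at 10 μM, retinoic acid (10 μM) as positive control; neurite-bearing cells scored from images taken at 20× magnification.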

The nature of data set [11]: Toxicity in zebra fish embryo assessed as crooked tail at 50 to 75 uM uM dosed at 5 hpf and measured after 44 to 48 hpf by microscopic based assay. The class given is organism-based, Danio rerio. To be noted: zebrafish, in vivo.
The target in a further data set is Histone deacetylase 1 (Homo sapiens, UniProt Q13547). In words: Inhibition of human recombinant his tagged HDAC1 expressed in baculovirus infected […] insect cells using tertbutyloxycarbonyl (Boc)-(Ac)-Lys-7-amino-4-methylcoumarin as substrate incubated for 1 hr by fluorescence based assay.
Sequence of Histone deacetylase 1 (Q13547 whole entry): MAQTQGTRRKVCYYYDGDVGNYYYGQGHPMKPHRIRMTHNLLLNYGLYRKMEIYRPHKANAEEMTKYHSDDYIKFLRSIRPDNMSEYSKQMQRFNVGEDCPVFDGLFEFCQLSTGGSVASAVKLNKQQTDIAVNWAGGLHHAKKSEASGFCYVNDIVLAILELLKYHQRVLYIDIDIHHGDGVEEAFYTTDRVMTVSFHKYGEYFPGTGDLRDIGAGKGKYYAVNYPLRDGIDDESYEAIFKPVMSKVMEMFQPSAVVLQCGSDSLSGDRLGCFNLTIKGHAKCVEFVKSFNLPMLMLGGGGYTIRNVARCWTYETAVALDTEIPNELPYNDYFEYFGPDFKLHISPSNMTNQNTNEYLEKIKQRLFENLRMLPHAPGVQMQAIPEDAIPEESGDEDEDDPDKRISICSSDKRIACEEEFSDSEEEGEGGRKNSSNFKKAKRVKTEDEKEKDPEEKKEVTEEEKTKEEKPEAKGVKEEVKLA
The target in data set [12] is Glycogen synthase kinase-3 beta (Homo sapiens, UniProt P49841). Nature of the data set: Inhibition of human recombinant GSK3beta using GSM as substrate incubated for 30 mins by luminescence based assay.
Sequence of Glycogen synthase kinase-3 beta (P49841 whole entry): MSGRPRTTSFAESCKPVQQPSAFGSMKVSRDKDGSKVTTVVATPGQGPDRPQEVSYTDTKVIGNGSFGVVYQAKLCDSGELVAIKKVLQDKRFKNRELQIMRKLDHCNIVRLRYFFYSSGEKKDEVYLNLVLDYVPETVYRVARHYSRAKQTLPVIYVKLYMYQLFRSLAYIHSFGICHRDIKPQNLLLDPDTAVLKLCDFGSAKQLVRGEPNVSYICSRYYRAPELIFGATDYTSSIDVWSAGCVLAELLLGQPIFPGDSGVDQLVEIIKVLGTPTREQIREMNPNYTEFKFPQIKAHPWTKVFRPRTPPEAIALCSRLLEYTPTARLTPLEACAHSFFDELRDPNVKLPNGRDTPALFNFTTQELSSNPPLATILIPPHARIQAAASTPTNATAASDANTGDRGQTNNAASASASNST
Data set [13] concerns the target T2, Protein deacetylase HDAC6 (Homo sapiens) (UniProt Q9UBN7).
T2 sequence (whole entry): T1 sequence (Q9UBN7 whole entry)
In words: Inhibition of HDAC6 in human SH-SY5Y cells assessed as increase in acetylation of alpha-tubulin incubated for 30 hrs by Western blot analysis. The class given is cell-based. Summed up:
as §3

Data set [14] in a line: Toxicity in zebra fish embryo assessed as malformation of eye at 75 uM uM dosed at 5 hpf and measured after 44 to 48 hpf by microscopic based assay. To be noted: zebrafish, in vivo. The class given is organism-based, Danio rerio.
The subject of data set [15] is Cerebellar granule neurone. In words: Neuroprotective activity against 6-OHDA-induced cell death in Wistar rat primary cerebellar granule neurons at 5 uM preincubated for 6 hrs followed by 6-OHDA addition and measured after 24 hrs by MTT assay. The data set is classed as functional, cell-based. Summed up:
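Primary differentiated cerebellar granule neurons challenged with 6-OHDA with or without test compound; viability assessed; mean ± SE of at least 3 experiments in quadruplicate, one-way ANOVA with Bonferroni post hoc test.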

The source made the active and inactive calls. No cut-off for these calls is given here.

For `O=C(CCCCCNC(=S)Nc1ccc2c(c1)C(=O)NC2=O)NO`, the outcome in the data set with SH-SY5Y [1], with SH-SY5Y [3], in the data set on SH-SY5Y [5], in the data set on Microglia [6], in the data set on Microglia [8] and in the data set on SH-SY5Y [10] was Active. The outcome in [15] was Active. In addition, the Activity result in data set [2] is “Non-Toxic”; in [9] it was “Toxic”; in data set [11], “Toxic”; in data set [14], “Toxic”. For the same compound, the IC50 in [4] came out at 3.19 µM; at Histone deacetylase 1 it was 12.8 µM; in data set [12], 2690 nM. Further, in [7], the inhibition result was “inactive”. Further, in data set [13], the inhibition result is “Dose-dependent effect”.
